Laboratory results taken from ChEMBL document CHEMBL1933038 (Bioorg Med Chem Lett, 2012).
pIC50, pKi: −log10 of the molar value.

How the values were obtained:
[1] = Half life in mouse; type: ADME, organism-based; details: in vivo
Histamine H4 receptor [2] = biological target: T1, Histamine H4 receptor (Homo sapiens, UniProt Q9H3N8); test: Antagonist activity at human H4 receptor expressed in HEK293T cells assessed as inhibition of histamine-induced [35S]GTPgammaS binding; type: functional, cell-based, HEK-293T
Histamine H3 receptor [3] = biological target: Histamine H3 receptor (Rattus norvegicus, UniProt Q9QYN8); test: Displacement of [3H]histamine from rat H3R
Histamine H3 receptor (Rattus norvegicus, UniProt Q9QYN8), sequence (Q9QYN8 whole entry): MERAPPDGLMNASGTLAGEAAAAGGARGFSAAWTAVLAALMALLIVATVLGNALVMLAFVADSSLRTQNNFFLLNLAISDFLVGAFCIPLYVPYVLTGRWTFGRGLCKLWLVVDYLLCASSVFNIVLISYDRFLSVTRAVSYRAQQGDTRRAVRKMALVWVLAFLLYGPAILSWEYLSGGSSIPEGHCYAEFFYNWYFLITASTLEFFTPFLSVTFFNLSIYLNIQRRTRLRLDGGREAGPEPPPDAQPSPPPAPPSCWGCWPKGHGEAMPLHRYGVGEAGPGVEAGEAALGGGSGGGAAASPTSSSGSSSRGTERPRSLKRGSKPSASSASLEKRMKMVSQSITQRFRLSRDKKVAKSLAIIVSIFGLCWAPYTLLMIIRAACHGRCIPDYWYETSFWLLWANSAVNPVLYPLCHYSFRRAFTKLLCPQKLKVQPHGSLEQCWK

Histamine H4 receptor [4] = biological target: T1, Histamine H4 receptor; test: Displacement of [3H]histamine from human H4 receptor expressed in HEK cell membranes; set-up: species or system HEK293
Histamine H3 receptor [5] = biological target: Histamine H3 receptor (Mus musculus, UniProt P58406); test: Displacement of [3H]histamine from mouse H3R
Histamine H3 receptor (Mus musculus, UniProt P58406), sequence (P58406 whole entry): as the sequence (Q9QYN8 whole entry) above, with T15A, A286T, A290G, R387H, I389V counted along it

[6] = Metabolic stability in rat liver microsomes assessed as compound remaining after 60 mins; type: ADME, Microsome; details: read-out: Stability
In short: (§1)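 Liver microsomes (human, mouse or rat) incubated with compound for 60 min. Read-out is percentage of parent compound remaining; assay carried out by a contract laboratory.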

[7] = Metabolic stability in mouse liver microsomes assessed as compound remaining after 60 mins; type: ADME, Microsome; details: read-out: Stability; in short: as §1
[8] = Oral bioavailability in mouse; type: ADME, organism-based; details: in vivo
Histamine H4 receptor [9] = biological target: Histamine H4 receptor (Rattus norvegicus, UniProt Q91ZY1); test: Displacement of [3H]histamine from rat H4R
Histamine H4 receptor (Rattus norvegicus, UniProt Q91ZY1), sequence (Q91ZY1 whole entry): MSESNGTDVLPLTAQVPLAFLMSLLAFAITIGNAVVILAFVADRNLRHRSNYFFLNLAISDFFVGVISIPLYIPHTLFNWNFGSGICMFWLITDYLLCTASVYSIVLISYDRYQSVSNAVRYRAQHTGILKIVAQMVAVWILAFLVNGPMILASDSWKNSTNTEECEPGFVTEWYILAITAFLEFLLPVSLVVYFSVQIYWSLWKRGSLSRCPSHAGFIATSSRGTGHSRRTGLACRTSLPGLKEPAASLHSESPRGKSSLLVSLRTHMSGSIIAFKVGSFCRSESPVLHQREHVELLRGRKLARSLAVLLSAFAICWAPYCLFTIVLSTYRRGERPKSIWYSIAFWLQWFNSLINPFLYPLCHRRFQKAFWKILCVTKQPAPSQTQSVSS

Histamine H1 receptor [10] = biological target: Histamine H1 receptor (Homo sapiens, UniProt P35367); test: Displacement of [3H]histamine from human H1 receptor expressed in HEK cell membranes; set-up: species or system HEK293
Histamine H1 receptor (Homo sapiens, UniProt P35367), sequence (P35367 whole entry): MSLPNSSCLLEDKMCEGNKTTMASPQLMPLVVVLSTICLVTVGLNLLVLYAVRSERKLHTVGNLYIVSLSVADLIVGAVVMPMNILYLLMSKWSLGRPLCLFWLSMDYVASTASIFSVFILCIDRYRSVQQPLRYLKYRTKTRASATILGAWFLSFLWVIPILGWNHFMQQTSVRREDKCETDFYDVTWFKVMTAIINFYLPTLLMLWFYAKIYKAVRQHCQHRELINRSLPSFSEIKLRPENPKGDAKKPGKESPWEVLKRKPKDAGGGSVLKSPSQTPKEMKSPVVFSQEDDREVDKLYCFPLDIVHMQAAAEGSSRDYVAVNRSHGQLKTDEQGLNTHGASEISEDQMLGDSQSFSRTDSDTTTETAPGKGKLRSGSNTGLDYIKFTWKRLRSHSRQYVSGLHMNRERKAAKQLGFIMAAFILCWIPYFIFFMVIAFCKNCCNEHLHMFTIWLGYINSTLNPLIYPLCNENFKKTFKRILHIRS

Histamine H4 receptor [11] = biological target: T2, Histamine H4 receptor (Mus musculus, UniProt Q91ZY2); test: Displacement of [3H]histamine from mouse H4R
T2 sequence (Q91ZY2 whole entry): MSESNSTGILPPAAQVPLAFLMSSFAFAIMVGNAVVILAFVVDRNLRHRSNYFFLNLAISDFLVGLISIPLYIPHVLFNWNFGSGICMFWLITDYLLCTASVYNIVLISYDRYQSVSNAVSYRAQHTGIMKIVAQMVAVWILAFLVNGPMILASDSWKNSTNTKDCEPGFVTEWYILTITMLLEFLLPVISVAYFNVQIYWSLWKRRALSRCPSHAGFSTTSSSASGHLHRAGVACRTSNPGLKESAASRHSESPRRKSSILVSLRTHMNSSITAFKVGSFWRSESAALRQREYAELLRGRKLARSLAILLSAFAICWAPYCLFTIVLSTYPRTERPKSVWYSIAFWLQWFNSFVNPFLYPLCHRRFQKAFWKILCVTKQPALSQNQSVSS

Histamine H1 receptor [12] = biological target: Histamine H1 receptor (Rattus norvegicus, UniProt P31390); test: Displacement of [3H]histamine from rat H1R
Histamine H1 receptor (Rattus norvegicus, UniProt P31390), sequence (P31390 whole entry): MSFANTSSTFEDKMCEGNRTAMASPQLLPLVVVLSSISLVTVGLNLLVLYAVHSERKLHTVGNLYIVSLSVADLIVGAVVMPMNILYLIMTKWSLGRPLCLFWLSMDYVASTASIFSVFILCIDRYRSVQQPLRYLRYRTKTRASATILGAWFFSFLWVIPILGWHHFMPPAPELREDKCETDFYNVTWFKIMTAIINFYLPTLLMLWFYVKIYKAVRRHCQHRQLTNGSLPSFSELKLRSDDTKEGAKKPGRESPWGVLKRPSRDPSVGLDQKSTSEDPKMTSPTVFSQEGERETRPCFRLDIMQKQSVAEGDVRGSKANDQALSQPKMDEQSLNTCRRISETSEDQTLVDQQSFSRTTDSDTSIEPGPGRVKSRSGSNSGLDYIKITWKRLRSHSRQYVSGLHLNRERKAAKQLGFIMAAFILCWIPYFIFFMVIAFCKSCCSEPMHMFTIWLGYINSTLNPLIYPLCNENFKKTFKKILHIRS

Histamine H4 receptor [13] = biological target: T1, Histamine H4 receptor
[14] = Metabolic stability in human liver microsomes assessed as compound remaining after 60 mins; type: ADME, Microsome; details: read-out: Stability; in short: as §1
Histamine H3 receptor [15] = biological target: Histamine H3 receptor (Homo sapiens, UniProt Q9Y5N1); test: Displacement of [3H]histamine from human H3 receptor expressed in HEK cell membranes; set-up: species or system HEK293
Histamine H3 receptor (Homo sapiens, UniProt Q9Y5N1), sequence (Q9Y5N1 whole entry): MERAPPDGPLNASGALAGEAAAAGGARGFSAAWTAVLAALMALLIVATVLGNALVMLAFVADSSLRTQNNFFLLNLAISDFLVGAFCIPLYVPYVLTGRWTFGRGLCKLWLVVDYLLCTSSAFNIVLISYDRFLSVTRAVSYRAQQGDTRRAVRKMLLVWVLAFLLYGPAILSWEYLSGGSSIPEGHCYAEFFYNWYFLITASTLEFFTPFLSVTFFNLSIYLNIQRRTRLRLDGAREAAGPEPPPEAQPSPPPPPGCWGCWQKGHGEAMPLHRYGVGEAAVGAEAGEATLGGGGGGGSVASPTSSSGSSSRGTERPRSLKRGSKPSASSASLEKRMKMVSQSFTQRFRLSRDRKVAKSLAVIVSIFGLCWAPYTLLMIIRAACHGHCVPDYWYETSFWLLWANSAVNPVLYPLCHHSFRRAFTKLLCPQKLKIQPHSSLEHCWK

[16] = biological target: Histamine H2 receptor (Homo sapiens) (UniProt P25021); test: Displacement of cimetidine from H2 receptor at 10 uM
Histamine H2 receptor (Homo sapiens), sequence (P25021 whole entry): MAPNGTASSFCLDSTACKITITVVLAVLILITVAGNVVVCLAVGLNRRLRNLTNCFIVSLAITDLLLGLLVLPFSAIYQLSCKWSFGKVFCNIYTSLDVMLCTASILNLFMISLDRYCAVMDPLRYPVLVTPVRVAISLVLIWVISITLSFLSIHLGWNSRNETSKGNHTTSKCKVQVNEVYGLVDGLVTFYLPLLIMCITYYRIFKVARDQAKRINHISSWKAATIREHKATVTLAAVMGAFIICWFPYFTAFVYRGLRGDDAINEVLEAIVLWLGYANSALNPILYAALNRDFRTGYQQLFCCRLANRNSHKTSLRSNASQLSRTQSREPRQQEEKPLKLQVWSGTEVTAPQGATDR
In short: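 Single test concentration of 10 μM, run in duplicate. Result given as percentage displacement of cimetidine binding at the H2 receptor; assay carried out by a contract laboratory.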

| pIC50 (Histamine H4 receptor [2]) | pKi (Histamine H4 receptor [2]) | pKi (Histamine H4 receptor [4]) | pKi (Histamine H1 receptor [10]) | Compound | other results |
| --- | --- | --- | --- | --- | --- |
| 6.97 | 8.15 | 7.80 | 4.98 | Nc1nc(N2CCNCC2)c2ccc(-c3ccco3)cc2n1 | half-life [1]: 412 min; pKi (Histamine H3 receptor [3]): 5.59; pKi (Histamine H3 receptor [5]): 5.97; remaining at 1 h [6]: 83%; remaining at 1 h [7]: 80%; bioavailability [8]: 47%; pKi (Histamine H4 receptor [9]): 6.76; pKi (Histamine H4 receptor [11]): 7.64; pKi (Histamine H1 receptor [12]): 5.44; T1/2 (Histamine H4 receptor [13]): 4.1 min; remaining at 1 h [14]: 96% |
| 7.08 | 8.30 | 8.30 | 5.19 | CN1CCN(c2nc(N)nc3cc(-c4ccco4)ccc23)CC1 | pKi (Histamine H3 receptor [15]): 7.01; Activity [16]: 51% |
|  |  | 8.22 |  | Nc1nc2c(c(N3CCNCC3)n1)CCC1=C2[C@H]2CCCC[C@H]2O1 |  |
|  |  | 7.82 |  | CC(=O)c1cccc(-c2ccc3c(N4CCN(C)CC4)nc(N)nc3c2)c1 |  |
| 7.34 | 8.52 | 8.40 | 5.55 | CN1CCN(c2nc(N)nc3cc(-c4ccsc4)ccc23)CC1 | pKi (Histamine H3 receptor [15]): 7.20; Activity [16]: 74% |
|  |  | 8.22 |  | CN1CCN(c2nc3cc(Cl)c(Cl)cc3[nH]c2=O)CC1 |  |
|  |  | 6.17 |  | CC(=O)c1cccc(-c2cccc3c(N4CCN(C)CC4)nc(N)nc23)c1 |  |
|  |  |  |  | CN1CCN(C(=O)c2nc3ccc(Cl)cc3[nH]2)CC1 | T1/2 (Histamine H4 receptor [13]): 25.6 min |

| Compound | pIC50 (Histamine H4 receptor [2]) | pKi (Histamine H4 receptor [2]) | pKi (Histamine H4 receptor [4]) | pKi (Histamine H1 receptor [10]) | other results |
| --- | --- | --- | --- | --- | --- |
| CN1CCN(c2nc(N)nc3cc(-c4ccoc4)ccc23)CC1 | 7.33 | 8.40 |  | 5.13 | pKi (Histamine H3 receptor [15]): 6.73; Activity [16]: 54% |
| CN1CCN(c2ncnc3ccccc23)CC1 |  |  | 6.48 |  |  |
| CN1CCN(c2nc(N)nc3ccccc23)CC1 |  |  | 7.49 |  |  |
| CN1CCN(c2ccnc(N)n2)CC1 |  |  | 7.51 |  |  |
| Cc1ccc2nc(N)nc(N3CCN(C)CC3)c2c1 |  |  | 6.19 |  |  |
